Experimental data: paper PMC10826612 (Food Chemistry: X, 2024)

How the values were obtained:
tyrosinase (TYR) [1] = molecular target: T1, tyrosinase (TYR) (Agaricus bisporus, UniProt C7FF04); assay: UV spectra measurement of TYR with inhibitor; type: binding
HEK-293 cells = assay: CCK-8 cell viability assay; type: cell-based, human; conditions: in words
Procedure, shortened: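 Log-phase HEK-293 cells were seeded at 1 × 10^5 cells/well and held at 37 °C for 24 h. They were then exposed for 24 h to test compound at 4, 12, 36 or 108 µM, prepared in PBS. Wells were washed twice with PBS, and medium containing 10 % CCK-8 was added. Absorbance at 450 nm was read after 2 h.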

tyrosinase (TYR) [2] = molecular target: T1, tyrosinase (TYR); assay: CD spectroscopy of TYR secondary structure; type: binding; conditions: molar ratio 1:6
tyrosinase (TYR) [3] = molecular target: T1, tyrosinase (TYR); assay: Fluorescence quenching titration of TYR; type: binding
tyrosinase (TYR) [4] = molecular target: T1, tyrosinase (TYR); assay: ANS fluorescence assay; type: binding; conditions: 6f 60 µM (533 nm at 0 µM)
tyrosinase (TYR) [5] = molecular target: T1, tyrosinase (TYR); assay: Kinetic analysis of TYR; type: biochemical; conditions: Lineweaver-Burk plot

T1 sequence (C7FF04 1-392): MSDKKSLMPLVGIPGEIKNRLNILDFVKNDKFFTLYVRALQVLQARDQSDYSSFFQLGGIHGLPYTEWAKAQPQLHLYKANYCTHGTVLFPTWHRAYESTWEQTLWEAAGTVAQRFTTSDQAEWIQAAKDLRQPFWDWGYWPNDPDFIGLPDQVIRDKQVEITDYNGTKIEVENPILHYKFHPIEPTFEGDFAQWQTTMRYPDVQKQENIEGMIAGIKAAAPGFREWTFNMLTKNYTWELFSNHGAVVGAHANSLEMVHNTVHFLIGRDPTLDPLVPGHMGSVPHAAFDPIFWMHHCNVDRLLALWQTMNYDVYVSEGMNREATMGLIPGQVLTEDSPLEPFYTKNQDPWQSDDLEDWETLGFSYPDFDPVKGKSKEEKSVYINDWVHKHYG

CCCc1cc(=O)oc2cc(OCc3cc(=O)c(O)co3)ccc12 [Compound 6f]
effect on the UV absorption peak of TYR at 280 nm (tyrosinase (TYR) [1]): significantly reduced the absorption peak of TYR at 280 nm | cytotoxicity (HEK-293 cells): low cytotoxicity | α-Helix content of TYR (tyrosinase (TYR) [2]): 32.50% | β-Turn content of TYR (tyrosinase (TYR) [2]): 17.20% | β-sheet content of TYR (tyrosinase (TYR) [2]): 17.50% | quenching constant Kq (tyrosinase (TYR) [3]; Stern-Volmer plot): 3.95 × 10^12 L/mol S^-1 | number of binding sites n (tyrosinase (TYR) [3]; double reciprocal equation): 1.12 | mode of action on TYR (quenching type) (tyrosinase (TYR) [3]; multispectral experiments): static quenching | maximum emission wavelength of ANS-TYR fluorescence (tyrosinase (TYR) [4]): 500 nm | inhibition type (tyrosinase (TYR) [5]): mixed-type inhibitor
